Measured values taken from ChEMBL document CHEMBL1123232, “Acyl, N-protected alpha-aminoacyl, and peptidyl derivatives as prodrug forms of the alcohol deterrent agent cyanamide” (J Med Chem, 1986).

Assays:
Assay type in all cases: functional, organism-based
Rattus norvegicus [1] = test: (§1) Tested for effect on ethanol derived blood Ach levels in rats at 1.0 mmol/kg
How it was run: (§2)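 Fasted male Sprague-Dawley rats (185-225 g) received a single 1.0 mmol/kg ip dose at zero time, in saline or in 2% aqueous CMC if water-insoluble. Ethanol (2.0 g/kg, ip) was given at 2 or 15 h. Blood from open-chest cardiac puncture 1 h later went into 5 mM sodium azide. Headspace GC in duplicate against an AcH standard curve. Four rats per protocol; mean ± SE.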

Rattus norvegicus [2] = test: as §1; how it was run: as §2; remark: listed apart in the source
Rattus norvegicus [3] = test: Compound was tested for effect on ethanol derived blood Ach levels in rats at administration (pro drug administration of 1.0 mmol/kg) ip; how it was run: as §2
Rattus norvegicus [4] = test: Compound was tested for effect on ethanol derived blood Ach levels in rats at the administrations (pro drug administration of 1.0 mmol/kg) oral(po)
How it was run: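 A single 1.0 mmol/kg dose was given by stomach tube at zero time to fasted male Sprague-Dawley rats (185-225 g). Ethanol (2.0 g/kg, ip) was given 1 h before sacrifice: blood sampled at 4 h, or over 48 h with ethanol at 1, 4, 11, 23, 35 and 47 h, two rats per time. Cardiac blood went into sodium azide; AcH was measured by headspace GC in duplicate.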

| Structure (SMILES) | Concentration (Rattus norvegicus [1]) | Concentration (Rattus norvegicus [2]) | Concentration (Rattus norvegicus [3]) | Concentration (Rattus norvegicus [4]) |
| --- | --- | --- | --- | --- |
| CCCCCCCCCCCCCCCCCC(=O)NC#N | 1300 µM | 600 µM | – | – |
| N#CNC(=O)C12CC3CC(CC(C3)C1)C2 | 1250 µM | 75 µM | – | – |
| N#CNC(=O)[C@H](Cc1ccccc1)NC(=O)[C@@H]1CCC(=O)N1 | 1150 µM | 150 µM | – | – |
| CC(=O)NC#N | 250 µM | 50 µM | 400 µM | 350 µM |
| N#CNC(=O)OCc1ccccc1 | 1200 µM | 50 µM | – | – |
| N#CNC(=O)c1ccccc1 | 300 µM | 100 µM | – | – |
| CCCCCCCCCCCCCCCC(=O)NC#N | 1600 µM | 1100 µM | 1150 µM | 1300 µM |
| N#CNC(=O)CNC(=O)c1ccccc1 | 400 µM | 200 µM | – | – |
| N#CNC(=O)C1CCC(=O)N1C(=O)OCc1ccccc1 (stereo not given) | 175 µM | 35 µM | – | – |
| N#CNC(=O)CNC(=O)OCc1ccccc1 | 900 µM | 35 µM | 850 µM | 125 µM |
| N#CN | 1050 µM | 225 µM | – | – |
| CC(C)(C)C(=O)NC#N | 1200 µM | 200 µM | – | – |
| CC(C)C[C@H](NC(=O)c1ccccc1)C(=O)NC#N | 1000 µM | 300 µM | – | – |
| CC(C)C[C@H](NC(=O)CNC(=O)OCc1ccccc1)C(=O)NC#N | 1050 µM | 35 µM | – | – |
| N#CNC(=O)Cc1ccccc1 | 1250 µM | 1300 µM | – | – |
| CCCC(=O)NC#N | 1750 µM | 250 µM | – | – |
| CC(C)C[C@H](NC(=O)[C@@H]1CCC(=O)N1)C(=O)NC#N | 200 µM | 25 µM | – | – |
